According to ChEMBL document CHEMBL1125337, “Synthesis and antibacterial activity of a series of basic amides of teicoplanin and deglucoteicoplanin with polyamines” (J Med Chem, 1992):
In brackets after ≈: the same amount, converted by molar mass.

Columns and labels:
[1] = Association constant to Ac2-L-Lys-D-Ala-D-Ala determined at pH 9; Value ranges from (9.5E4-3.5E5)
[2] = system: Enterococcus faecalis; assay: Minimum inhibitory concentration against Enterococcus faecalis ATCC 7080; format: functional
In short: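 Microbroth dilution MIC (µg/mL), final inoculum 10^4 cfu/mL, incubated 24 h at 37 °C in air.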

[3] = system: Staphylococcus aureus; assay: Minimum inhibitory concentration against Staphylococcus aureus L 165; format: functional
In short: (§1)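 MIC (µg/mL) by microbroth dilution in Iso-Sensitest broth; final inoculum 10^4 cfu/mL; 24 h at 37 °C in air.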

[4] = system: Streptococcus pyogenes; assay: Efficacy of compound administered perorally against Streptococcus pyogenes L 49 Septicemia in mouse; format: functional; conditions: po
In short: (§2)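 Mice were infected intraperitoneally with about 10^5 Strep. pyogenes L 49 cells, about 100 times the 50% lethal dose. Groups of 5–8 mice were treated once right after challenge, by the route stated in the line. ED50 (mg/kg) was derived from percentage survival at each dose on day 7 (Spearman-Kärber).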

[5] = system: Streptococcus pyogenes; assay: Efficacy of compound administered subcutaneously against Streptococcus pyogenes L 49 Septicemia in mouse; format: functional; conditions: sc; in short: as §2
[6] = system: Staphylococcus epidermidis; assay: Minimum inhibitory concentration against Staphylococcus epidermidis ATCC 12228; format: functional; in short: as §1
[7] = system: Streptococcus pneumoniae; assay: Minimum inhibitory concentration against Streptococcus pneumoniae L 44; format: functional
In short: (§3)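 MIC (µg/mL) by microbroth dilution in Todd-Hewitt broth, final inoculum 10^4 cfu/mL, incubated 24 h at 37 °C in air.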

[8] = system: Staphylococcus haemolyticus; assay: Minimum inhibitory concentration against Staphylococcus haemolyticus L 602; format: functional; in short: as §1
[9] = system: Streptococcus pyogenes; assay: Minimum inhibitory concentration against Streptococcus pyogenes L 49; format: functional; in short: as §3
[10] = Association constant to Ac2-L-Lys-D-Ala-D-Ala determined at pH 9; Value ranges from 5E4-7.5E4
[11] = system: Escherichia coli; assay: Minimum inhibitory concentration against Escherichia coli L 47; format: functional; in short: as §1
[12] = system: Proteus vulgaris; assay: Minimum inhibitory concentration against Proteus vulgaris ATCC 881; format: functional; in short: as §1
[13] = system: Pseudomonas aeruginosa; assay: Minimum inhibitory concentration against Pseudomonas aeruginosa ATCC 10145; format: functional; in short: as §1
[14] = system: Streptococcus pyogenes; assay: Minimum inhibitory concentration of compound was determined against Streptococcus pyogenes L 49 in mouse; format: functional

Structure (SMILES)	Ka [1] [M⁻¹]	MIC [2] [µg/mL]	MIC [3] [µg/mL]	ED50 [4] [mg/kg]	ED50 [5] [mg/kg]	MIC [6] [µg/mL]	MIC [7] [µg/mL]	MIC [8] [µg/mL]	MIC [9] [µg/mL]	Ka [10] [M⁻¹]	MIC [11] [µg/mL]	MIC [12] [µg/mL]	MIC [13] [µg/mL]	MIC [14] [µg/mL]
CC(=O)N[C@@H]1[C@H](O[C@@H]2c3ccc(c(Cl)c3)Oc3cc4cc(c3O[C@@H]3O[C@@H](CO)[C@@H](O)[C@H](O)[C@@H]3NC(=O)CCCCCCC(C)C)Oc3ccc(cc3Cl)C[C@H]3NC(=O)[C@H](N)c5ccc(O)c(c5)Oc5cc(O)cc(c5)[C@H](NC3=O)C(=O)N[C@H]4C(=O)N[C@H]3C(=O)N[C@@H]2C(=O)N[C@H](C(=O)NCCCNCCCCN)c2cc(O)cc(O[C@H]4O[C@H](CO)[C@@H](O)[C@@H](O)[C@@H]4O)c2-c2cc3ccc2O)O[C@@H](CO)[C@@H](O)[C@@H]1O	350000	0.125 (≈ 0.0623 µM)	0.125 (≈ 0.0623 µM)	81	0.05	0.063 (≈ 0.0314 µM)	0.125 (≈ 0.0623 µM)	0.125 (≈ 0.0623 µM)	0.063 (≈ 0.0314 µM)					
CC(=O)N[C@@H]1[C@H](O[C@@H]2c3ccc(c(Cl)c3)Oc3cc4cc(c3O[C@@H]3O[C@@H](CO)[C@@H](O)[C@H](O)[C@@H]3NC(=O)CCCCCCC(C)C)Oc3ccc(cc3Cl)C[C@H]3NC(=O)[C@H](N)c5ccc(O)c(c5)Oc5cc(O)cc(c5)[C@H](NC3=O)C(=O)N[C@H]4C(=O)N[C@H]3C(=O)N[C@@H]2C(=O)N[C@H](C(=O)NCCN(CCN)CCN)c2cc(O)cc(O[C@H]4O[C@H](CO)[C@@H](O)[C@@H](O)[C@@H]4O)c2-c2cc3ccc2O)O[C@@H](CO)[C@@H](O)[C@@H]1O	350000	0.063 (≈ 0.0314 µM)	0.125 (≈ 0.0623 µM)	58	0.04	0.063 (≈ 0.0314 µM)	0.063 (≈ 0.0314 µM)	0.125 (≈ 0.0623 µM)	0.063 (≈ 0.0314 µM)					
NCCNCCNC(=O)[C@H]1NC(=O)[C@H]2NC(=O)[C@H](NC(=O)[C@@H]3NC(=O)[C@H]4NC(=O)[C@@H](Cc5ccc(c(Cl)c5)Oc5cc3cc(c5O)Oc3ccc(cc3Cl)[C@H]2O)NC(=O)[C@H](N)c2ccc(O)c(c2)Oc2cc(O)cc4c2)c2ccc(O)c(c2)-c2c(O)cc(O)cc21		0.125 (≈ 0.0973 µM)	0.063 (≈ 0.0491 µM)			0.063 (≈ 0.0491 µM)	0.125 (≈ 0.0973 µM)	0.125 (≈ 0.0973 µM)	0.125 (≈ 0.0973 µM)	75000	8 (≈ 6.23 µM)	64 (≈ 49.8 µM)	64 (≈ 49.8 µM)	
NCCNCCCNCCNC(=O)[C@H]1NC(=O)[C@H]2NC(=O)[C@H](NC(=O)[C@@H]3NC(=O)[C@H]4NC(=O)[C@@H](Cc5ccc(c(Cl)c5)Oc5cc3cc(c5O)Oc3ccc(cc3Cl)[C@H]2O)NC(=O)[C@H](N)c2ccc(O)c(c2)Oc2cc(O)cc4c2)c2ccc(O)c(c2)-c2c(O)cc(O)cc21		0.125 (≈ 0.0932 µM)	0.063 (≈ 0.047 µM)			0.063 (≈ 0.047 µM)	0.125 (≈ 0.0932 µM)	0.063 (≈ 0.047 µM)	0.063 (≈ 0.047 µM)	75000	4 (≈ 2.98 µM)	128 (≈ 95.4 µM)	64 (≈ 47.7 µM)	
CC(=O)N[C@@H]1[C@H](O[C@@H]2c3ccc(c(Cl)c3)Oc3cc4cc(c3O[C@@H]3O[C@@H](CO)[C@@H](O)[C@H](O)[C@@H]3NC(=O)CCCCCCC(C)C)Oc3ccc(cc3Cl)C[C@H]3NC(=O)[C@H](N)c5ccc(O)c(c5)Oc5cc(O)cc(c5)[C@H](NC3=O)C(=O)N[C@H]4C(=O)N[C@H]3C(=O)N[C@@H]2C(=O)N[C@H](C(=O)NCCNCCNCCNCCNCCN)c2cc(O)cc(O[C@H]4O[C@H](CO)[C@@H](O)[C@@H](O)[C@@H]4O)c2-c2cc3ccc2O)O[C@@H](CO)[C@@H](O)[C@@H]1O	350000	0.125 (≈ 0.0597 µM)	0.25 (≈ 0.119 µM)	112	0.08	0.063 (≈ 0.0301 µM)	0.125 (≈ 0.0597 µM)	0.125 (≈ 0.0597 µM)	0.063 (≈ 0.0301 µM)					
N[C@H]1C(=O)N[C@@H]2Cc3ccc(c(Cl)c3)Oc3cc4cc(c3O)Oc3ccc(cc3Cl)[C@@H](O)[C@@H]3NC(=O)[C@H](NC(=O)[C@@H]4NC(=O)[C@@H](NC2=O)c2cc(O)cc(c2)Oc2cc1ccc2O)c1ccc(O)c(c1)-c1c(O)cc(O)cc1[C@@H](C(=O)O)NC3=O [TEICOPLANIN AGLYCON]		0.125 (≈ 0.104 µM)	0.063 (≈ 0.0525 µM)		0.95	0.016 (≈ 0.0133 µM)	0.125 (≈ 0.104 µM)	0.25 (≈ 0.209 µM)	0.125 (≈ 0.104 µM)		64 (≈ 53.4 µM)	128 (≈ 107 µM)	> 128	0.13 (≈ 0.108 µM)
CC(=O)N[C@@H]1[C@H](O[C@@H]2c3ccc(c(Cl)c3)Oc3cc4cc(c3O[C@@H]3O[C@@H](CO)[C@@H](O)[C@H](O)[C@@H]3NC(=O)CCCCCCC(C)C)Oc3ccc(cc3Cl)C[C@H]3NC(=O)[C@H](N)c5ccc(O)c(c5)Oc5cc(O)cc(c5)[C@H](NC3=O)C(=O)N[C@H]4C(=O)N[C@H]3C(=O)N[C@@H]2C(=O)N[C@H](C(=O)NCCCNCCCNCCCN)c2cc(O)cc(O[C@H]4O[C@H](CO)[C@@H](O)[C@@H](O)[C@@H]4O)c2-c2cc3ccc2O)O[C@@H](CO)[C@@H](O)[C@@H]1O	350000	0.125 (≈ 0.061 µM)	0.125 (≈ 0.061 µM)	80	0.06	0.063 (≈ 0.0307 µM)	0.125 (≈ 0.061 µM)	0.125 (≈ 0.061 µM)	0.063 (≈ 0.0307 µM)					
CC(=O)N[C@@H]1[C@H](O[C@@H]2c3ccc(c(Cl)c3)Oc3cc4cc(c3O[C@@H]3O[C@@H](CO)[C@@H](O)[C@H](O)[C@@H]3NC(=O)CCCCCCC(C)C)Oc3ccc(cc3Cl)C[C@H]3NC(=O)[C@H](N)c5ccc(O)c(c5)Oc5cc(O)cc(c5)[C@H](NC3=O)C(=O)N[C@H]4C(=O)N[C@H]3C(=O)N[C@@H]2C(=O)N[C@H](C(=O)NCCNCCN)c2cc(O)cc(O[C@H]4O[C@H](CO)[C@@H](O)[C@@H](O)[C@@H]4O)c2-c2cc3ccc2O)O[C@@H](CO)[C@@H](O)[C@@H]1O	350000	0.125 (≈ 0.0636 µM)	0.25 (≈ 0.127 µM)	60	0.09	0.063 (≈ 0.0321 µM)	0.125 (≈ 0.0636 µM)	0.25 (≈ 0.127 µM)	0.063 (≈ 0.0321 µM)					
CC(=O)N[C@@H]1[C@H](O[C@@H]2c3ccc(c(Cl)c3)Oc3cc4cc(c3O[C@@H]3O[C@@H](CO)[C@@H](O)[C@H](O)[C@@H]3NC(=O)CCCCCCC(C)C)Oc3ccc(cc3Cl)C[C@H]3NC(=O)[C@H](N)c5ccc(O)c(c5)Oc5cc(O)cc(c5)[C@H](NC3=O)C(=O)N[C@H]4C(=O)N[C@H]3C(=O)N[C@@H]2C(=O)N[C@H](C(=O)NCCCN2CCCCNCCCC2)c2cc(O)cc(O[C@H]4O[C@H](CO)[C@@H](O)[C@@H](O)[C@@H]4O)c2-c2cc3ccc2O)O[C@@H](CO)[C@@H](O)[C@@H]1O	350000	0.125 (≈ 0.0606 µM)	0.125 (≈ 0.0606 µM)	90	0.08	0.063 (≈ 0.0306 µM)	0.125 (≈ 0.0606 µM)	0.125 (≈ 0.0606 µM)	0.063 (≈ 0.0306 µM)					
CC(=O)N[C@@H]1[C@H](O[C@@H]2c3ccc(c(Cl)c3)Oc3cc4cc(c3O[C@@H]3O[C@@H](CO)[C@@H](O)[C@H](O)[C@@H]3NC(=O)CCCCCCC(C)C)Oc3ccc(cc3Cl)C[C@H]3NC(=O)[C@H](N)c5ccc(O)c(c5)Oc5cc(O)cc(c5)[C@H](NC3=O)C(=O)N[C@H]4C(=O)N[C@H]3C(=O)N[C@@H]2C(=O)N[C@H](C(=O)NCCCNCCCCNCCCN)c2cc(O)cc(O[C@H]4O[C@H](CO)[C@@H](O)[C@@H](O)[C@@H]4O)c2-c2cc3ccc2O)O[C@@H](CO)[C@@H](O)[C@@H]1O	350000	0.125 (≈ 0.0606 µM)	0.125 (≈ 0.0606 µM)	81	0.03	0.063 (≈ 0.0305 µM)	0.125 (≈ 0.0606 µM)	0.125 (≈ 0.0606 µM)	0.063 (≈ 0.0305 µM)					
